CAL PDZ FP-1 = human CAL PDZ-peptide interaction inhibition | Q9HD26 | purified CAL PDZ, TMR-peptide fluorescence polarization, 1 h | inhibition, % at 20 µM | 0.02% of 330,000 active;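 active = highest replicate inhibition of at least 40%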;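 also: plate controls were DMSO neutral control wells for no effect and unlabeled competitor peptide control wells for full effect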
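Test system: purified CerCALP PDZ construct; Compound dosing: one concentration, 20 µM compound; Also added: TMR-labelled reporter peptide T*-PRC34 bound in PDZ groove; Read-out: inhibition from polarization loss; Controls: unlabelled peptide and DMSO controls; Signal: FP readout, S and P plane fluorescence; Incubation: 1 h at RT.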
CAL PDZ FP-2 = inhibitors of human CAL PDZ peptide binding. Q9HD26. purified CAL PDZ, TMR-peptide fluorescence polarization, 1 h. inhibition, % at 24.9 µM. 0.92% of 300,000 active. AID 602252;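 active = mean inhibition of at least 30% with at least half of replicates also reaching 30%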;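 also: 0% = DMSO neutral control and 100% = excess unlabeled competitor peptide PRC23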
ARNT-TACC3 inh = disrupts binding between human ARNT and TACC3. AlphaScreen His-ARNT PAS-B/GST-TACC3 binding, luminescence; TACC3 fragment carries E629A point mutation. inhibition, % at 9.99 µM. 0.66% of 390,000 active. AID 623870;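 active = mean inhibition of replicates at least 50% and at least half of replicates each reaching 50%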;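 also: 0% = complete ARNT plus TACC3 wells and 100% = ARNT alone without TACC3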
* = called active by the depositor; x = not tested or not shown; + = active, no number. Most compounds without a hit are left out; they make up all but 1.2% or so of the library.

SMILES	CAL PDZ FP-1	CAL PDZ FP-2	ARNT-TACC3 inh
C[C@@H]1CCCCO[C@H](CN(C)Cc2ccc3c(c2)OCO3)[C@H](C)CN([C@H](C)CO)C(=O)c2cc(NC(=O)c3ccccc3)ccc2O1	x	x	0.7
Cc1ccc(S(=O)(=O)N(C)C[C@@H]2Oc3ncc(C#Cc4ccc(C(F)(F)F)cc4)cc3C(=O)N([C@H](C)CO)C[C@@H]2C)cc1	x	x	8.9
C[C@H]1CN([C@@H](C)CO)C(=O)c2cc(/C=C/c3ccccc3)cnc2O[C@@H]1CN(C)C(=O)Cc1cccnc1	x	x	-4.1
C[C@@H]1CN([C@H](C)CO)C(=O)Cc2cc(NC(=O)c3ccncc3)ccc2O[C@H]1CN(C)CC1CCCCC1	x	x	-6.9
COc1ccc(CNc2nc3ccccc3n2CCN2CCCCC2)cc1	0.5	-2.7	7.9
CN(C)CC(=O)N[C@@H]1CC[C@@H](CCNC(=O)C2CCC2)O[C@H]1CO	x	x	12.1
Cc1ccc(Nc2c(-c3ccccn3)nc3ccc(C)cn23)cc1	0.7	-2.1	28.0
C[C@H](CO)N1C[C@H](C)[C@@H](CN(C)Cc2cccc(F)c2)Oc2ncc(C#C[C@@H](C)O)cc2C1=O	x	x	-3.8
CCN(CC)C(=O)Sc1cccc2cccnc12	-2.5	-1.9	7.8
O=C(O)c1[nH]c2ccccc2c1C(c1ccccc1)c1c(C(=O)O)[nH]c2ccccc12	44.9*	56.4*	-2.1
C[C@@H]1CN([C@@H](C)CO)C(=O)Cc2cc(NC(=O)Cn3cnnn3)ccc2O[C@H]1CN(C)Cc1ccccc1	x	x	21.7
Cc1nn(-c2ccccc2)c(Cl)c1/C=N/NC(=O)c1cccnc1	-2.9	-0.4	-9.2
Cc1cccc(-n2ncc3c(=O)[nH]c(SCC(=O)N4CC(=O)Nc5ccccc54)nc32)c1	0.0	37.4*	-2.6
CCOC(=O)c1c(C)[nH]c(C(=O)OCC(=O)Nc2cc(C)c(Cl)cc2OC)c1C	-0.4	37.0*	4.1
Cc1ccc2nc(-c3ccc(NC(=S)NCCC(C)C)cc3)sc2c1	-1.7	+	-2.8
C[C@@H]1CN([C@@H](C)CO)C(=O)Cc2cc(NS(=O)(=O)c3cccs3)ccc2O[C@H]1CN(C)C(=O)Nc1ccccc1	x	x	1.4
O=C(Nc1ccc(C(=O)N2CCCCC2)cc1)C1CC1	0.0	41.9*	19.9
C/C=C/c1ccc([C@@H]2[C@@H](C#N)N(C(=O)Cc3ccccn3)[C@@H]2CO)cc1	x	x	45.8*
COC(=O)C[C@H]1CC[C@@H](NS(=O)(=O)c2ccc(OC)cc2)[C@H](CO)O1	x	x	48.0*
O=C(C[C@@H]1CC[C@H]2[C@@H](COC[C@@H](O)CN2Cc2ccc(Cl)cc2)O1)NCc1ccccc1Cl	x	x	5.7
NC(=O)N/N=C/c1ccccc1OC(=O)c1cc2ccccc2oc1=O	-1.4	-11.7	-2.5
COCc1cn(CC[C@@H]2CC[C@@H](NC(=O)c3ccncc3)[C@@H](CO)O2)nn1	x	x	0.8
Cc1ccc(CN(C)C(=O)C2CCC(=O)N(C3CCCCCC3)C2)cc1 (stereo not drawn)	-0.3	39.3*	-3.7
O=C(C[C@H]1C=C[C@@H](NC(=O)Nc2ccc3c(c2)OCO3)[C@H](CO)O1)NCc1ccccc1	x	x	-11.2
O=C(Nc1cccnc1)c1ccc(-c2ccc(Cl)cc2)o1	-0.9	-1.4	-5.0
SMILES	CAL PDZ FP-1	CAL PDZ FP-2	ARNT-TACC3 inh
CC(C)NC(=O)N(C)C[C@H]1OCCCC[C@@H](C)Oc2ccc(NC(=O)c3ccncc3)cc2C(=O)N([C@@H](C)CO)C[C@@H]1C	x	x	-14.0
CO[C@H]1CN(C)C(=O)c2cc(NC(=O)NC(C)C)ccc2OC[C@H](C)N(Cc2cncnc2)C[C@@H]1C	x	x	-7.8
COc1cccc(S(=O)(=O)N2C[C@@H](O)COC[C@@H]3O[C@H](CC(=O)NCCCN4CCOCC4)CC[C@H]32)c1	x	x	-0.3
O=C(N/N=C/c1ccc(O)cc1O)/C(=C/c1ccccc1)CCO	-2.3	-0.3	70.4*
N#C/C(=C\c1cccs1)c1nc2ccccc2[nH]1	-1.0	18.1	0.0
O=C(NNS(=O)(=O)c1ccc(F)cc1)c1ccccc1F	-5.3	40.9*	-1.3
CO[C@H]1CC[C@@H]2CCOc3ccc(C#N)cc3C(=O)N(C)C[C@@H](C)C(=O)N(C)C[C@H]1O2	x	x	-4.2
Cc1noc(C)c1NC(=O)N(C)C[C@@H]1Oc2ccc(NS(=O)(=O)c3ccccc3)cc2CC(=O)N([C@@H](C)CO)C[C@H]1C	x	x	-0.3
CN(C)CC(=O)N[C@H]1CC[C@@H](CCNC(=O)C2CCCCC2)O[C@@H]1CO	x	x	-15.5
COc1ccc(NC(=O)N(C)C[C@@H]2Oc3c(NS(=O)(=O)c4ccc(OC)cc4)cccc3C(=O)N([C@@H](C)CO)C[C@H]2C)cc1	x	x	-0.8
COC(=O)Cc1c(O)ccn(Cc2ccccc2OC)c1=O	-1.6	46.6*	-6.9
Cc1ccc(CNC(=O)c2ccc(N3CCC4(CC3)CC(c3ccccc3)=NO4)c(NC(=O)c3c(Cl)cccc3Cl)c2)cc1	0.9	50.5*	-6.4
COCCNc1nc(=S)[nH]c2cc(OC)c(OC)cc12	-1.0	-4.3	58.7*

Screening results (PubChem BioAssay)
